Bioassay records (PubChem)
Ecoli rRNA inh: reduced GFP signal of wild-type E. coli, primary screen, bacterial rRNA inhibitor project, GFP/RFP fluorescence, OD600, single point; E. coli WT GFP vs humanized-ribosome RFP mutants, 24 h; stronger effect = lower value; DMSO median 0, no signal -100; GFP signal change (wild-type ribosome), % (concentration not given with the values); 1.6% of 350,000 active; AID 720706, 2013;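 active = significant combined selectivity score with lowered wild-type GFP, culture density cut under 30%, mutant RFP and density less affected; inactive = any of these conditions unmet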
XiGFP reactiv: activators of inactive X chromosome reactivation, primary screen, imaging, XiGFP fibroblasts, GFP high-content imaging, set 2. XiGFP mouse fibroblasts, % GFP-positive cells imaging, 3 d; cells co-treated with 5-aza-dC sensitizer; scaled so ellipticine positive control = 100%. activation, % at 7.58 µM. 0.055% of 360,000 active. AID 743238, 2013;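 active = mean normalized replicate activation at least 10% and every replicate at or above 10%; inconclusive = only one of the two criteria met; inactive = mean below 10% and not all replicates reach 10%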
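assay system = SV40-immortalized XiGFP fibroblast cells, line 68-5-11 | buffer or medium = DMEM plus 5-aza-dC sensitizer | doses = single-point pinned compound dosing | times = 3-day compound exposure, then 15 min fixation at room temperature | benchmarks = positive control ellipticine, 6 µM final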
RAD52 anneal inh: RAD52 DNA annealing inhibitors, primary screen, biochemical, FRET, single point, set 2. DNA repair protein RAD52 homolog (Homo sapiens), P43351. recombinant RAD52 DNA annealing, FRET fluorescence. inhibition, % at 18.7 µM. 0.46% of 360,000 active. AID 651710, 2012;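 active = every replicate showing at least 50% inhibition; inconclusive = mean inhibition at least 50% but not in every replicate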
Target sequence (P43351 whole entry, looked up): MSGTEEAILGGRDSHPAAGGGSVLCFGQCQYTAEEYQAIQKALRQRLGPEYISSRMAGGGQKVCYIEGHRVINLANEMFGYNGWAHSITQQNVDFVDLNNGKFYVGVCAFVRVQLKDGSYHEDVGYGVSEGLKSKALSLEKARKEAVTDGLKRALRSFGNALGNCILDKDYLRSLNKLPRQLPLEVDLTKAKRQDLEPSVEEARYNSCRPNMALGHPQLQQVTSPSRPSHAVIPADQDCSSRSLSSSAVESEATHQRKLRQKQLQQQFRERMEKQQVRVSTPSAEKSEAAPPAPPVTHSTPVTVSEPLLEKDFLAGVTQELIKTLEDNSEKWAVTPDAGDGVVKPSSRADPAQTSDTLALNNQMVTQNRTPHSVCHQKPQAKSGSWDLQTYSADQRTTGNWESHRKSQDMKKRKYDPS
E-sel inducer: E-selectin induction in HUVECs, primary screen, imaging, HUVEC, immunofluorescence imaging, single point | P16581 | normalized: neutral wells 0, TNF-alpha wells 100 | activation, % at 7.58 µM | 0.37% of 260,000 active | AID 686992, 2013;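 active = mean E-selectin-positive cell signal at least 10% of the positive control, reached in at least 60% of replicates, without over 20% cell loss; inconclusive = no rule given, readout overlaps actives, possibly toxicity-flagged; inactive = the rest, including those meeting only one limit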
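Test system – human umbilical vein endothelial cells (HUVEC), E-selectin induction · Input – 3,000 HUVEC seeded per well · Buffer or medium – EGM-2, gelatin · Compound dosing – single-point compound dose · Detection – immunofluorescence imaging · Measure – percent E-selectin-positive cells · Controls – TNF-alpha high, DMSO low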
RAD54 inh: inhibitors of human RAD54 branch migration, primary screen, biochemical, fluorescence, single point | DNA repair and recombination protein RAD54-like (Homo sapiens), Q92698 | RAD54 Holliday junction branch migration, FAM/BHQ fluorescence | inhibition, % at 10.4 µM | 0.14% of 360,000 active | AID 602329, 2012;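 active = mean normalized replicate activity at least 40 and at least half of replicates scoring 40 or more; inconclusive = only one of the two criteria met; inactive = mean below 40 and under half of replicates reaching 40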;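 note: inhibitors cause a drop in the FAM fluorescence signal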
PglD DTNB: C. jejuni PglD acetyltransferase inhibitors, primary screen, biochemical, DTNB colorimetric, single point; AID 602405, 2012; inhibition, % at 12.5 µM; purified PglD enzyme, DTNB colorimetric CoA detection; UDP-N-acetylbacillosamine N-acetyltransferase PglD (Campylobacter jejuni); 0.098% of 360,000 active; in the data active = inhibition above about 16%, passing the limit was not always enough; inconclusive = no clear call, values can overlap the other calls
Numbers stand for hits; n = inactive; u = inconclusive; x = no result shown; ! = not active in a repeat. Compounds with a hit are over-represented: about 2% of the library has one in this group of screens.

SMILES	Ecoli rRNA inh	XiGFP reactiv	RAD52 anneal inh	E-sel inducer	RAD54 inh	PglD DTNB
Nc1ccc2c(c1)C(=O)c1cc(N)c(Cl)cc1-2	-19	n	n	n	n	n
COc1ccccc1CCN1CCCC(CN(C)C(=O)c2ccc3nc[nH]c3c2)C1 (stereo unspecified)	n	n	n	x	n	n
CCCc1cc(=O)[nH]c(Nc2ccc3c(c2)OCCO3)n1	-16.1	n	n	n	n	n
COC(=O)C[C@H]1C[C@H]2c3cc(NC(=O)C4CCC4)ccc3O[C@H]2[C@@H](CO)O1	n	n	n	n	n	n
CCN(CC)CCCOC(=O)c1ccc(OC)cc1O	n	n	n	x	x	x
Cc1nc2c(C#N)c[nH]n2c(=O)c1Cc1ccccc1	-22	x	n	x	n	n
CN(C)C(=O)COC(=O)/C=C/c1cn(-c2ccccc2)nc1-c1cccs1	-32	n	n	n	x	x
Cc1ccc(-n2nnnc2-c2ccccc2Br)cc1	-28	n	n	x	n	n
CCOC(=O)C1=CNS(=O)(=O)NC1CCc1ccccc1 (stereo unspecified)	-22.1	n	n	x	n	n
CCC(=O)N1N=C(c2ccc(Cl)cc2)CC1c1ccco1 (stereo unspecified)	-28	n	n	n	x	x
C[C@@H]1CN([C@@H](C)CO)C(=O)c2cc(NS(=O)(=O)c3ccccc3)ccc2O[C@@H](C)CCCCO[C@H]1CN(C)Cc1ccc(C(=O)O)cc1	n	n	x	n	n	n
CCCNC(=O)N1C[C@@H](O)COC[C@@H]2O[C@H](CC(=O)OC)CC[C@H]21	n	n	n	n	n	n
COc1ccc(Cl)cc1NC(=O)CN1CCCCCC1	n	n	n	n	x	x
CN(CCO)C(=O)c1c(NC(=O)c2ccccc2)sc2c1CCCC2	n	n	n	x	n	n
O=C(NC[C@@H]1CC[C@H]2[C@H](CN2C(=O)CN2CCOCC2)O1)NC1CCCCC1	x	x	n	x	x	x
CC(=O)Nc1cccc2c1Cc1cc([N+](=O)[O-])ccc1-2	-19	n	n	n	x	x
COc1ccc(NC(=O)Nc2ccc3c(c2)C(=O)N([C@@H](C)CO)C[C@@H](C)[C@@H](CN(C)C(=O)NC2CCCCC2)OCCCC[C@@H](C)O3)cc1	n	n	n	n	n	n
O=C(CC1(c2ccc(Cl)cc2)C2CC3CC(C2)CC1C3)NCCO (stereo unspecified)	-42	n	n	n	x	x
C[C@@H]1CN([C@@H](C)CO)C(=O)Cc2cc(NC(=O)Cc3cn(C)c4ccccc34)ccc2O[C@H]1CN(C)Cc1ccc(C(F)(F)F)cc1	n	n	n	61	n	n
COC(=O)C[C@@H]1CC[C@@H]2[C@H](COc3ccc(NC(=O)c4ccc(C(F)(F)F)cc4)cc3C(=O)N2C)O1	n	n	n	n	n	n
CNS(=O)(=O)c1cccc(C(=O)OCC(=O)c2c(N)n(Cc3ccccc3)c(=O)n(C)c2=O)c1	-26.0	n	n	x	n	n
Nc1ccccc1-c1nc2ccccc2[nH]c1=O	n	n	n	n	n	n
Cc1cc(N2C(=O)C(O)=C(C(=O)c3cccs3)C2c2ccccc2)no1 (stereo unspecified)	x	x	x	x	n	n
CC(=O)c1ccc(NC(=O)C2=CC(c3cccs3)=NS(=O)(=O)N2C)cc1	-21	n	n	x	n	n
OCCCc1cn(-c2ccccc2)c2ccccc12	-39	n	n	x	x	x
SMILES	Ecoli rRNA inh	XiGFP reactiv	RAD52 anneal inh	E-sel inducer	RAD54 inh	PglD DTNB
COc1ccc(C(=O)OCc2c(-c3ccccc3)ncc3ccccc23)cc1	n	n	n	n	n	n
COc1ccccc1C(=O)Nc1ccc2c(c1)nc1n2CCN(C2CCCCC2)C1	-18	n	n	x	n	n
C[C@@H]1CN([C@H](C)CO)C(=O)c2cc(C#CCc3ccccc3)cnc2O[C@@H]1CN(C)C(=O)Cc1cccnc1	n	n	n	n	n	n
COCCCN1CCN(C2Cc3ccccc3Sc3ccc(Cl)cc32)CC1 (stereo unspecified)	x	n	x	x	n	n
O=C(CN1CCCc2ccccc21)N/N=C/c1ccc(O)cc1O	-15	n	n	x	n	n
C[C@@H]1CN([C@H](C)CO)C(=O)c2cc(NC(=O)Cn3cnnn3)ccc2O[C@H]1CN(C)Cc1ccccc1	n	n	n	n	n	n
Cc1ccccc1C(=O)N1CCC(C(=O)NN2C(=O)NC3(CCCCC3)C2=O)CC1	x	n	n	264.2	n	n
O=C(N/N=C/c1ccc(O)c(O)c1)c1ccc(CSc2cccc3cccnc23)cc1	-16	x	n	x	n	n
Cc1noc(C)c1NC(=O)Nc1ccc2c(c1)CC(=O)N([C@H](C)CO)C[C@@H](C)[C@@H](CN(C)S(=O)(=O)c1ccccc1)O2	n	n	n	n	n	n
O=C(C[C@@H]1CC[C@@H](NC(=O)C2CCOCC2)[C@@H](CO)O1)Nc1nccs1	n	n	n	n	n	n
CSc1sc(C(=O)Nc2ccc(F)cc2F)c2c1C=CCC2	-26	n	n	n	n	n
O=C(Nc1cccc(F)c1)N1[C@@H]2CNC[C@H]1C2c1ccc(-c2cccc(F)c2)cc1 (stereo partly specified)	n	n	54!	n	x	x
COc1ccc(CN(C)C[C@H]2Oc3ccc(NC(=O)c4ccncc4)cc3C(=O)N([C@H](C)CO)C[C@@H]2C)cc1	n	n	n	47	n	n
C[C@H]1CN([C@@H](C)CO)C(=O)Cc2cc(NC(=O)Nc3cccc4ccccc34)ccc2O[C@@H]1CN(C)Cc1ccc(Cl)c(Cl)c1	n	n	n	n	n	n
Cc1ccc(NC(=O)CSc2ccc(Br)cc2)cc1S(=O)(=O)N1CCOCC1	n	n	n	x	x	x
COc1ccc(C(=O)NCc2cc(C)nc3ccccc23)cc1OC	n	n	n	n	n	n
